From PubChem BioAssay
Only some compounds are listed: those with a hit (about 2.3% of all), similar ones and a draw of the others.
TRPC4 agonist = TRPC4 (mouse) channel activation; actives 0.49% (n = 310,000); B-score at 10 µM; AID 2237; HEK293 TRPC4beta/mu-opioid, Fluo4 calcium fluorescence; stronger effect = higher value;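 active = B-score above 5 SD of library B-scores, and initial fluorescence ratio not above library mean plus 5 SD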;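 note: positive B-score marks a calcium rise read as TRPC4 activation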
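Assay system: HEK293 stable line with TRPC4beta plus mu-opioid receptor. Times: dye 45 min RT, read 110 s. Measured by: kinetic Fluo4 calcium fluorescence. Measure: B score of integrated ratio. Controls: assay buffer as low control, maximal DAMGO as high control.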
TRPC4 PAM = TRPC4 (mouse) allosteric potentiation; actives 0.42% (n = 310,000); B-score at 10 µM; HEK293 TRPC4beta/mu-opioid, DAMGO EC20, Fluo-4 Ca2+ flux; stronger effect = higher value; AID 2227;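 active = B-score of calcium response area above 5 SD of library B-scores, with initial fluorescence ratio within 5 SD of library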
TRPC4 block = inhibitors of mouse TRPC4 channel; Q9QUQ5; HEK293 TRPC4beta/mu-opioid, DAMGO-evoked Fluo4 calcium flux; stronger effect = lower value; B-score at 10 µM; actives 0.39% (n = 300,000);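 active = B-score over 3 SD under the library average, no early fluorescence shift, positive overall ratio signal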
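System: stable TRPC4beta/mu-opioid receptor HEK293 cells; Dosing: single-point compound dosing; Measured by: Fluo4 Ca2+ flux fluorescence; Read-out basis: per-well B score of integrated baseline-normalized Fluo4 ratio.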
TRPC6 activator = mouse TRPC6 channel activation; Q61143; HEK293-TRPC6 membrane potential dye fluorescence; stronger effect = higher value; B-score at 10 µM; actives 0.13% (n = 310,000); AID 2550;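 active = B-score of the integrated fluorescence ratio above library mean plus 3 SD, and starting fluorescence ratio within library mean plus 5 SD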;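 note: higher score means more depolarization so channel activation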
Target sequence (Q61143 whole entry, looked up): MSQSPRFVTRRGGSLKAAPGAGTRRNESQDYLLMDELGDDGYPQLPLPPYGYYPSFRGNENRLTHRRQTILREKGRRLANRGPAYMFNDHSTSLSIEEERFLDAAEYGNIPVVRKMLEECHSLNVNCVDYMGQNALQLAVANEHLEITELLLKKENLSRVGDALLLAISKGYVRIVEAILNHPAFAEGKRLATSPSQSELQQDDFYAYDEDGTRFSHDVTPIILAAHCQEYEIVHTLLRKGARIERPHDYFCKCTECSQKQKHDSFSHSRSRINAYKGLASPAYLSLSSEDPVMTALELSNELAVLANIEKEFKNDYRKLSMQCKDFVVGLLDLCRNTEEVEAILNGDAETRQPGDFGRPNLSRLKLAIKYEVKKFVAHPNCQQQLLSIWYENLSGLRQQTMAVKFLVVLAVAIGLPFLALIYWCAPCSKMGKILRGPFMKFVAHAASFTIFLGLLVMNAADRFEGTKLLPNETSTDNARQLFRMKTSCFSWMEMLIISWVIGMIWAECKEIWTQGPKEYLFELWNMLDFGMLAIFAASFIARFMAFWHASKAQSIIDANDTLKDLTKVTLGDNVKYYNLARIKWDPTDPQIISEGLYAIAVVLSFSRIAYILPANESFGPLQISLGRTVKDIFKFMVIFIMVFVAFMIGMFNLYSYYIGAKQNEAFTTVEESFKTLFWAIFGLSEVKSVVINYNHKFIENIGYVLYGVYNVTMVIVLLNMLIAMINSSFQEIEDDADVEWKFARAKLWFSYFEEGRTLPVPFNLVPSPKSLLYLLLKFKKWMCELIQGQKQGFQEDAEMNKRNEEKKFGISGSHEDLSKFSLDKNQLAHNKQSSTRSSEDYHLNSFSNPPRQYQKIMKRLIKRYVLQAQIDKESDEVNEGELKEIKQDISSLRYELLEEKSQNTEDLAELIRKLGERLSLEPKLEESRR
TRPC6 inhibitor = mouse TRPC6 channel inhibition. Q61143. HEK293-TRPC6, membrane potential dye, ACh-evoked depolarization; stronger effect = lower value. B-score at 10 µM. actives 1.1% (n = 310,000);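 active = B-score under library mean minus 3 SD, initial fluorescence not abnormally high, positive integrated signal ratio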;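 note: B-score derived from integrated fluorescence ratio over the kinetic read; more negative B-score means stronger inhibition of depolarization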
TRPC4 sel inh 2 = second check of whether TRPC6 inhibitors also affect mouse TRPC4 | HEK293 TRPC4/MOR, membrane potential dye fluorescence; channel activated by saturating DAMGO dose | inhibition, % at 10 µM | AID 2776 | shares compounds with TRPC6 inhibitor | actives 42% (n = 920);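 active = compounds whose fluorescence signal differed from control wells by over 3 SD, either direction, in both duplicate plates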
TRPC4 spec = selectivity of TRPC6 inhibitors: effect on mouse TRPC4; shares compounds with TRPC6 inhibitor; HEK293 TRPC4/mu-opioid, membrane potential fluorescence; activity change, negative = inhibition, % at 10 µM; actives 61% (n = 920);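 active = rise or fall in signal beyond 3 SD of buffer-only wells in both replicate plates, either sign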;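 note: integrated kinetic ratio of fluorescence range over baseline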
HEK293 MPD ctr 2-1 = parental HEK293 nonspecific activity of TRPC6 inhibitors, second screen. signal change vs control, % at 10 µM. AID 2779. shares compounds with TRPC6 inhibitor. actives 31% (n = 920). parental HEK293 membrane potential dye fluorescence; maximal acetylcholine challenge after compound addition;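 active = membrane potential signal moving either way by over 3 SD of the maximum-effect control, in both duplicate plates, meaning non-specific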
HEK293 MPD ctr-1 = parental HEK293 nonspecific activity of TRPC6 inhibitors. shares compounds with TRPC6 inhibitor. parental HEK293 membrane potential dye fluorescence. membrane potential signal change, % at 10 µM. actives 60% (n = 920). AID 2780;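 active = membrane potential signal shifting up or down by more than 3 SD of buffer-only wells, on both duplicate plates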
HEK293 MPD ctr-2 = checks TRPC6 modulator effects in parental HEK293 cells; shares compounds with TRPC6 inhibitor; membrane potential dye fluorescence; membrane potential signal change, % at 10 µM; actives 51% (n = 2,400); AID 488924;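 active = membrane potential signal moves up or down beyond 5 SD from buffer-only wells, on both duplicate plates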
HEK293 MPD ctr 2-2 = parental HEK293 nonspecific activity of TRPC6 modulators, second screen. membrane potential dye fluorescence; after compound, maximal acetylcholine stimulation. actives 14% (n = 2,400). shares compounds with TRPC6 inhibitor. inhibition, % at 10 µM;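 active = membrane potential signal drops by more than 5 SD from the mean control signal, in both duplicate plates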
TRPC4 ctr mod = tests whether TRPC6 modulators also affect mouse TRPC4; AID 488927; percent change from control (negative = decrease, positive = increase), % at 10 µM; shares compounds with TRPC6 inhibitor; HEK293 TRPC4/mu-opioid, membrane potential fluorescence; actives 69% (n = 2,400);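 active = membrane potential signal moved up or down beyond 5 SD of buffer control wells, in both duplicate plates, actives on both sides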
TRPC4 ctr inh 2 = mouse TRPC4 off-target activity of TRPC6 modulators, second screen | actives 55% (n = 2,400) | shares compounds with TRPC6 inhibitor | inhibition, % at 10 µM | HEK293 TRPC4/mu-opioid, membrane potential dye fluorescence; stimulated with maximal-effect DAMGO;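 active = drop in membrane potential signal beyond 5 SD of the control wells in both duplicate plates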;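 note: TRPC4 counter screen for TRPC6 hits run under conditions tuned for TRPC6 not TRPC4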
TRPC6 block conf = mouse TRPC6 inhibitor confirmation; shares compounds with TRPC6 inhibitor; HEK293-TRPC6, membrane potential dye, ACh-evoked depolarization; inhibition, % at 10 µM; actives 43% (n = 3,300);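 active = fluorescence ratio falls more than 5 SD below the full-stimulation control mean, in both duplicate runs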;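 note: integrated fluorescence ratio of peak minus minimum over baseline after agonist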
TRPC6 act conf = confirmation of mouse TRPC6 activators. AID 488961. activation, % at 10 µM. HEK293-TRPC6 membrane potential dye fluorescence, FDSS. shares compounds with TRPC6 inhibitor. actives 11% (n = 2,800);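 active = ratio signal rise beyond 5 SD above unstimulated control wells' mean, seen in both duplicate runs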
Large screens that a line does not name were inactive (follow-up assays come after a bar, where shown).

O=C(COc1cccc2cccnc12)N1CCc2ccccc2C1	TRPC6 inhibitor -6.25 | HEK293 MPD ctr-2 -125.5% | HEK293 MPD ctr 2-2 inactive | TRPC4 ctr mod -21.5% | TRPC4 ctr inh 2 inactive | TRPC6 block conf inactive | TRPC6 act conf inactive
Cc1cccc(-c2cc3nc(C)c(C)c(NCCCn4ccnc4)n3n2)c1	TRPC6 inhibitor -7.37 | TRPC4 sel inh 2 58.0% | TRPC4 spec -18.2% | HEK293 MPD ctr 2-1 inactive | HEK293 MPD ctr-1 inactive | TRPC6 block conf 76.1% | TRPC6 act conf inactive
O=C(Nc1ccccc1Cl)c1ccc(-n2cccn2)c([N+](=O)[O-])c1	none
CCCn1c(SCC(=O)NCc2ccc(Cl)cc2)n[nH]c1=O	none
Cc1ccc2oc(C(=O)NC3CCS(=O)(=O)C3)cc(=O)c2c1 (stereo not drawn)	none
Cc1c(N(C)S(=O)(=O)c2cc(C(=O)N3CCCC3)ccc2Cl)c(=O)n(-c2ccccc2)n1C	none
COc1ccccc1N1N=C(c2ccc([N+](=O)[O-])cc2)CC1c1ccccc1 (stereo not drawn)	TRPC6 activator 13 | HEK293 MPD ctr-2 inactive | HEK293 MPD ctr 2-2 inactive | TRPC4 ctr mod 23% | TRPC4 ctr inh 2 inactive | TRPC6 block conf inactive | TRPC6 act conf 44%
CN1C(=O)/C(=C\c2ccc(N(C)C)cc2)OC1=S	TRPC6 activator 19 | HEK293 MPD ctr-2 322% | HEK293 MPD ctr 2-2 inactive | TRPC4 ctr mod 74% | TRPC4 ctr inh 2 inactive | TRPC6 block conf inactive | TRPC6 act conf 123%
COc1cc(C2NC(=O)N(C)C(C)=C2C(=O)OCc2ccccc2)cc(Br)c1O (stereo not drawn)	none
Cc1ccnc(NC(=O)Nc2ccc(Br)cc2Cl)c1	none
Cc1ccc(-c2csc(NC(=O)/C=C/c3ccco3)c2C(=O)O)cc1	TRPC6 inhibitor -5.2 | HEK293 MPD ctr-2 inactive | HEK293 MPD ctr 2-2 inactive | TRPC4 ctr mod inactive | TRPC4 ctr inh 2 inactive | TRPC6 block conf inactive | TRPC6 act conf inactive
COc1ccc(OC)c2c(C)cc(N3CCCCCC3)nc12	TRPC4 block -5, TRPC6 inhibitor -6.63 | TRPC4 sel inh 2 74.5% | TRPC4 spec -22.1% | HEK293 MPD ctr 2-1 inactive | HEK293 MPD ctr-1 -419.0% | TRPC6 block conf inactive | TRPC6 act conf inactive
O=C(Nc1cc(F)ccc1F)N1CCN(c2ccnc3cc(Cl)ccc23)CC1	none
FC(F)(F)c1cnc(COc2cc(Cl)cc(Cl)c2)c(Cl)c1	none
O=C(NCCN1CCOCC1)c1sc2ccccc2c1Cl	none
O=C1c2cccc(Cl)c2C(=O)c2c1cccc2N1CCCC1	TRPC6 inhibitor -8.3 | HEK293 MPD ctr-2 -98% | HEK293 MPD ctr 2-2 inactive | TRPC4 ctr mod -26% | TRPC4 ctr inh 2 76% | TRPC6 block conf inactive | TRPC6 act conf inactive
O=S(=O)(Cc1ccc(Cl)cc1)N1CCN(c2ncccn2)CC1	none
COc1ccc(N(C(=O)CNC(=O)c2ccco2)C(C(=O)NCC2CCCO2)c2ccc(OC)c(OC)c2)cc1 (stereo not drawn)	none
CCCNC(=O)C1=C(C)C(=O)OC12CCC(C)CC2 (stereo not drawn)	none
Cc1ccc(S(=O)(=O)Nc2cc3c(cc2C#N)OCO3)cc1C(N)=O	none
CN(NS(=O)(=O)c1ccc(Br)cc1)c1nc(C(F)(F)F)nc2ccccc12	TRPC6 inhibitor -5.9 | HEK293 MPD ctr-2 inactive | HEK293 MPD ctr 2-2 inactive | TRPC4 ctr mod 18% | TRPC4 ctr inh 2 37% | TRPC6 block conf 46%
c1ccc(C[C@H]2CNCCN2CC2CCCCC2)cc1	none
Cc1cc(Cl)ccc1OCC(=O)NCCC(=O)O	TRPC6 inhibitor -6.6 | TRPC4 sel inh 2 inactive | TRPC4 spec inactive | HEK293 MPD ctr 2-1 inactive | HEK293 MPD ctr-1 inactive | TRPC6 block conf inactive | TRPC6 act conf inactive
CN(C)c1ccc2c(c1)OC(N)=C(C#N)C2c1cccc(F)c1 (stereo not drawn)	TRPC4 agonist 56, TRPC6 activator 12.3 | HEK293 MPD ctr-2 413.0% | HEK293 MPD ctr 2-2 inactive | TRPC4 ctr mod 29.5% | TRPC4 ctr inh 2 45.0% | TRPC6 block conf inactive | TRPC6 act conf 43.5%
CC/C(=C\c1oc2cc3ccccc3cc2[n+]1CC)Nc1ccccc1	TRPC6 inhibitor -5.1 | HEK293 MPD ctr-2 inactive | HEK293 MPD ctr 2-2 inactive | TRPC4 ctr mod inactive | TRPC4 ctr inh 2 79.5% | TRPC6 block conf 59.0% | TRPC6 act conf inactive
CCC(C)NC(=O)c1ccc(C2SCC(=O)N2Cc2ccccc2)cc1 (stereo not drawn)	TRPC6 inhibitor -7.58 | TRPC4 sel inh 2 inactive | TRPC4 spec inactive | HEK293 MPD ctr 2-1 inactive | HEK293 MPD ctr-1 inactive | TRPC6 block conf inactive | TRPC6 act conf inactive
Cc1nc(C)c(CCNC(=O)c2ccccc2)s1	TRPC6 inhibitor -6.05 | HEK293 MPD ctr-2 inactive | HEK293 MPD ctr 2-2 inactive | TRPC4 ctr mod inactive | TRPC4 ctr inh 2 inactive | TRPC6 block conf inactive | TRPC6 act conf inactive
O=C(NCC1CCN(c2ccc(S(=O)(=O)N3CCOCC3)cc2)CC1)c1ccc(Cl)cc1	TRPC6 inhibitor -5.5 | HEK293 MPD ctr-2 inactive | HEK293 MPD ctr 2-2 inactive | TRPC4 ctr mod inactive | TRPC4 ctr inh 2 inactive | TRPC6 block conf 52% | TRPC6 act conf inactive
O=C(Cc1ccc(Br)cc1)Nc1ccccc1Sc1ccccc1	none
